Measurements as given in ChEMBL document CHEMBL1138023, “Macrocyclic ketone analogues of halichondrin B” (Bioorg Med Chem Lett, 2004).

Assays:
[1] = system: U-937; test: In vitro inhibitory concentration required to inhibit the growth of U937 cells was determined at 0 hr by mitotic block reversibility assay; type: functional; settings: Homo sapiens, U-937, 0 h
[2] = system: DLD-1; test: In vitro inhibitory concentration required to inhibit the growth of DLD-1 cells under continuous exposure conditions for 3-4 days; type: functional, cell-based; settings: Homo sapiens
Method in brief: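 Human colon cancer DLD-1 cells grown under continuous drug exposure for 3–4 days. Growth inhibition measured and IC50 reported ± SEM, n = number of experiments.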

[3] = In vitro reversibility ratio in U937 cells; type: functional, U-937
Method in brief: (§1)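 Human histiocytic lymphoma U937 cells, read by flow cytometry. Scores whether a complete mitotic block is maintained 10 h after drug washout.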

[4] = system: U-937; test: In vitro inhibitory concentration required to inhibit the growth of U937 cells was determined at 10 hr by mitotic block reversibility assay; type: functional; settings: Homo sapiens, U-937, 10 h; method in brief: as §1
[5] = system: P388; test: Fold resistance calculated as the inhibition concentration ratio between retrovirally transformed murine P388/VMDRC.04 and parental P388 cells; type: functional
Method in brief: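 Readout of P-glycoprotein (PgP) susceptibility: IC50 in the retrovirally transformed P388/VMDRC.04 line divided by IC50 in parental P388 cells, giving fold resistance.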

Compound `C=C1C[C@@H]2CC[C@@]34C[C@@H]5O[C@@H]6C(O[C@H]7CC[C@H](CC(=O)C[C@@H]8[C@@H](OC)[C@@H](C[C@H](O)CS(=O)(=O)c9ccc(OC)cc9)O[C@H]8C[C@H]8O[C@@H](CC[C@@H]1O2)C[C@@H](C)C8=C)O[C@@H]7[C@@H]6O3)[C@H]5O4` has an IC99 [1] of 0.003 µM, an IC50 [2] of 0.74 nM and a Reversibility ratio [3] of 10. For the same compound, the IC99 [4] was 0.03 µM and the FR [5] was 3.4.
`C=C1C[C@@H]2CC[C@@]34C[C@@H]5O[C@@H]6C(O[C@H]7CC[C@H](CC(=O)C[C@@H]8[C@@H](OC)[C@@H](C[C@H](O)COC(=O)Nc9ccccc9)O[C@H]8C[C@H]8O[C@@H](CC[C@@H]1O2)C[C@@H](C)C8=C)O[C@@H]7[C@@H]6O3)[C@H]5O4` showed an IC99 [1] of 0.003 µM, an IC50 [2] of 1 nM and a Reversibility ratio [3] of 22. The IC99 [4] was 0.065 µM and the FR [5] was 5.7.
In the case of `C=C1C[C@@H]2CC[C@@]34C[C@@H]5O[C@@H]6C(O[C@H]7CC[C@H](CC(=O)C[C@@H]8[C@@H](OC)[C@@H](C[C@H](O)CC#N)O[C@H]8C[C@H]8O[C@@H](CC[C@@H]1O2)C[C@@H](C)C8=C)O[C@@H]7[C@@H]6O3)[C@H]5O4`, the IC99 [1] is reported as 0.002 µM, the IC50 [2] is reported as 0.49 nM and the Reversibility ratio [3] is reported as 15. It also gave an IC99 [4] of 0.03 µM and an FR [5] of 7.
Work on `C=C1C[C@@H]2CC[C@@]34C[C@@H]5O[C@@H]6C(O[C@H]7CC[C@H](CC(=O)C[C@@H]8[C@@H](OC)[C@@H](C[C@H](O)CN=[N+]=[N-])O[C@H]8C[C@H]8O[C@@H](CC[C@@H]1O2)C[C@@H](C)C8=C)O[C@@H]7[C@@H]6O3)[C@H]5O4` yielded an IC99 [1] of 0.003 µM, an IC50 [2] of 0.53 nM and a Reversibility ratio [3] of 10. The IC99 [4] was 0.03 µM and the FR [5] was 1.9.
In the case of `C=C1C[C@@H]2CC[C@@]34C[C@@H]5O[C@@H]6C(O[C@H]7CC[C@H](CC(=O)C[C@@H]8[C@@H](OC)[C@@H](C[C@H](O)CSc9ccc(Cl)cc9)O[C@H]8C[C@H]8O[C@@H](CC[C@@H]1O2)C[C@@H](C)C8=C)O[C@@H]7[C@@H]6O3)[C@H]5O4`, the IC99 [1] is reported as 0.01 µM, the IC50 [2] is reported as 1.2 nM and the Reversibility ratio [3] is reported as 20. It also gave an IC99 [4] of 0.2 µM and an FR [5] of 2.
For `C=C1C[C@@H]2CC[C@@]34C[C@@H]5O[C@@H]6C(O[C@H]7CC[C@H](CC(=O)C[C@@H]8[C@@H](OC)[C@@H](C[C@H](O)COC(=O)Nc9ccc(Cl)cc9)O[C@H]8C[C@H]8O[C@@H](CC[C@@H]1O2)C[C@@H](C)C8=C)O[C@@H]7[C@@H]6O3)[C@H]5O4`, the IC99 [1] was 0.003 µM, the IC50 [2] was 1.3 nM and the Reversibility ratio [3] was 22. The IC99 [4] was 0.065 µM and the FR [5] was 8.6.
In the case of `C=C1C[C@@H]2CC[C@@]34C[C@@H]5O[C@@H]6C(O[C@H]7CC[C@H](CC(=O)C[C@@H]8[C@@H](OC)[C@@H](C[C@H](O)CNC)O[C@H]8C[C@H]8O[C@@H](CC[C@@H]1O2)C[C@@H](C)C8=C)O[C@@H]7[C@@H]6O3)[C@H]5O4`, the IC99 [1] is reported as 0.01 µM, the IC50 [2] is reported as 3.3 nM and the Reversibility ratio [3] is reported as 1. The IC99 [4] was 0.01 µM and the FR [5] was 7.
